Assay results reported in ChEMBL document CHEMBL1139838 (J Med Chem, 2007).
Active and inactive are the calls of the source. The calls are words filed in the database; no cut-off is given here. Where a SMILES comes first, the peptide text is derived from it. [ ]: non-standard residue; d: D form. Tic = O=C(O)[C@@H]1Cc2ccccc2CN1; Cha = N[C@@H](CC1CCCCC1)C(=O)O

Key:
[1] = molecular target: Delta-type opioid receptor (Rattus norvegicus, UniProt P33533); assay: Displacement of [3H]Ile5,6-deltorphin from delta opioid receptor in Wistar rat brain membrane; format: cell membranes
Sequence of Delta-type opioid receptor (P33533 whole entry): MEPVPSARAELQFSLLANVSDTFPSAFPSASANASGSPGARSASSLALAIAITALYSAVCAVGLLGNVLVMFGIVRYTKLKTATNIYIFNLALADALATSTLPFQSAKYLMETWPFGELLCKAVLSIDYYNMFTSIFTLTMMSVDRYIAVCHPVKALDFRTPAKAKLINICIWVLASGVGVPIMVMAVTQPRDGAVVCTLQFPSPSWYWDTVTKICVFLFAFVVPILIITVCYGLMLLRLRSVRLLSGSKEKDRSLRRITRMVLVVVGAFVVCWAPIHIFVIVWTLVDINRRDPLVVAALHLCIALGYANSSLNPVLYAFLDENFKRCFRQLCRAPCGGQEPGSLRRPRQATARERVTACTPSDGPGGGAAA
How it was run: (§1)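 Wistar rat brain membranes in 50 mM Tris·HCl pH 7.4 with 200-300 µg protein. Tritiated ligand at 0.5-1 nM, with fresh unlabeled peptide at 10^-12 to 10^-5 M, for 45 min at 35 °C. Stopped by rapid GF/C filtration and ice-cold buffer washes, then scintillation counting. Nonspecific binding defined with 10 µM naloxone. Duplicates, repeated two or three times, mean ± SEM.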

Mu-type opioid receptor = Mu-type opioid receptor (Rattus norvegicus, UniProt P33535); assay: Displacement of [3H]DAMGO from mu opioid receptor in Wistar rat brain membrane; format: cell membranes; how it was run: as §1
Sequence of Mu-type opioid receptor (P33535 whole entry): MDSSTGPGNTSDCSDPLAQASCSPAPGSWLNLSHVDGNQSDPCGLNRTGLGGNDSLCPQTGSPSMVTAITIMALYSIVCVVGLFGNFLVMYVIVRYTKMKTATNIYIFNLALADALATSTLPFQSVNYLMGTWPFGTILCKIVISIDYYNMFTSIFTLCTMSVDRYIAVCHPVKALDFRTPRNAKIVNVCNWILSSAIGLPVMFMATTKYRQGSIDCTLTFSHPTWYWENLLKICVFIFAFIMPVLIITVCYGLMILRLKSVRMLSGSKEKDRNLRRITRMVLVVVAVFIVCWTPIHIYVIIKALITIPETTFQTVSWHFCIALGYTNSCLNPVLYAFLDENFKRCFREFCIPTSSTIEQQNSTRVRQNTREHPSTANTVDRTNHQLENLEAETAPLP

[2] = molecular target: Mu-type opioid receptor (Cavia porcellus) (UniProt P97266); details: Ileum
Sequence of Mu-type opioid receptor (Cavia porcellus) (P97266 whole entry): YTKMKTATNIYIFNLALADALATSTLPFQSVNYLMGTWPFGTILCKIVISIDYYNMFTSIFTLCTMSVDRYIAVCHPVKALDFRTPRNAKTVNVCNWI

[3] = molecular target: Delta-type opioid receptor (Homo sapiens) (UniProt P41143); assay: Activity at human delta opioid receptor expressed in CHO cells by [35S]GTP-gamma-S binding assay; format: functional, cell-based
Sequence of Delta-type opioid receptor (Homo sapiens) (P41143 whole entry): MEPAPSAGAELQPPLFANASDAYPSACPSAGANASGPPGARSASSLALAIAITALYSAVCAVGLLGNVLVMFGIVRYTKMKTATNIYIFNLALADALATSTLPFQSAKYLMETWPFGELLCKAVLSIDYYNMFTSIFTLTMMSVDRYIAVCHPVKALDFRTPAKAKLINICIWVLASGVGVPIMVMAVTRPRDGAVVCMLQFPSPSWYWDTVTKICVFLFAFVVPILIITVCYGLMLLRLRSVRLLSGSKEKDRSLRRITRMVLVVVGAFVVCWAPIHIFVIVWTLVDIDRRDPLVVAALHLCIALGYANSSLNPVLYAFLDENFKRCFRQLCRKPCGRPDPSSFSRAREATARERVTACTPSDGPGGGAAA

[4] = molecular target: Delta-type opioid receptor (Mus musculus) (UniProt P32300); details: Vas deferens
Sequence of Delta-type opioid receptor (Mus musculus) (P32300 whole entry): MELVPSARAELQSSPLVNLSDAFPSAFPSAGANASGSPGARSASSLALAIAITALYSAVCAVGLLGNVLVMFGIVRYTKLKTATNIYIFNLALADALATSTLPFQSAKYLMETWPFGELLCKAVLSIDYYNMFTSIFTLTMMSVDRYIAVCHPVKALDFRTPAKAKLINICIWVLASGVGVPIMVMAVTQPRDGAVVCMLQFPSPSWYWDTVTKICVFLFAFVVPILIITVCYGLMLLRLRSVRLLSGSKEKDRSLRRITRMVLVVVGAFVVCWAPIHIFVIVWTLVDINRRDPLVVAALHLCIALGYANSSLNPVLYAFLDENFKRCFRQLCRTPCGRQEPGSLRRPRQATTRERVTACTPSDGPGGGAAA

[5] = molecular target: Mu-type opioid receptor (Cavia porcellus) (UniProt P97266); details: Ileum; remark: listed apart in the source

Compound	Ki [1] [nM]	Ki (Mu-type opioid receptor) [nM]	Ke [2] [nM]	Activity [3]	Ke [4] [nM]	further results
Cc1cc(O)cc(C)c1C[C@H](N)C(=O)N1Cc2ccccc2C[C@H]1C(=O)N[C@H](C(=O)N[C@@H](Cc1ccccc1)C(=O)O)[C@H](C)C1CCCCC1	2	280				
Cc1cc(O)cc(C)c1C[C@H](N)C(=O)N1Cc2ccccc2CC1C(=O)N[C@@H](C(=O)N[C@@H](Cc1ccccc1)C(N)=O)[C@@H](C)C1CCCCC1 (stereo partly drawn)			120	inactive	1.94	
Cc1cc(O)cc(C)c1C[C@H](N)C(=O)N1Cc2ccccc2C[C@H]1C(=O)N[C@H](C(=O)N[C@@H](Cc1ccccc1)C(N)=O)[C@@H](C)C1CCCCC1	4	330				
Cc1cc(O)cc(C)c1C[C@H](N)C(=O)N1Cc2ccccc2CC1C(=O)N[C@@H](C(=O)N[C@@H](Cc1ccccc1)C(=O)O)[C@H](C)C1CCCCC1 (stereo partly drawn)			290	inactive	0.55	
Cc1cc(O)cc(C)c1C[C@H](N)C(=O)N1Cc2ccccc2CC1C(=O)N[C@@H](C(=O)N[C@@H](Cc1ccccc1)C(N)=O)[C@H](C)C1CCCCC1 (stereo partly drawn)			670	inactive	1.7	
Cc1cc(O)cc(C)c1C[C@H](N)C(=O)N1Cc2ccccc2CC1C(=O)N[C@H](C(=O)N[C@@H](Cc1ccccc1)C(=O)O)[C@H](C)C1CCCCC1 (stereo partly drawn)				inactive	0.81	IC30 [5]: 150 nM
Cc1cc(O)cc(C)c1C[C@H](N)C(=O)N1Cc2ccccc2C[C@H]1C(=O)N[C@@H](C(=O)N[C@@H](Cc1ccccc1)C(N)=O)[C@H](C)C1CCCCC1	13	290				
Cc1cc(O)cc(C)c1C[C@H](N)C(=O)N1Cc2ccccc2C[C@H]1C(=O)N[C@@H](C(=O)N[C@@H](Cc1ccccc1)C(=O)O)[C@@H](C)C1CCCCC1	1.5	55				
Cc1cc(O)cc(C)c1C[C@H](N)C(=O)N1Cc2ccccc2CC1C(=O)N[C@H](C(=O)N[C@@H](Cc1ccccc1)C(=O)O)[C@@H](C)C1CCCCC1 (stereo partly drawn)			970	inactive	0.24	
Cc1cc(O)cc(C)c1C[C@H](N)C(=O)N1Cc2ccccc2CC1C(=O)N[C@H](C(=O)N[C@@H](Cc1ccccc1)C(N)=O)[C@@H](C)C1CCCCC1 (stereo partly drawn)			340	inactive	0.77	
Cc1cc(O)cc(C)c1C[C@H](N)C(=O)N1Cc2ccccc2CC1C(=O)N[C@H](C(=O)N[C@@H](Cc1ccccc1)C(N)=O)[C@H](C)C1CCCCC1 (stereo partly drawn)				inactive	0.68	IC40 [5]: 110 nM
Cc1cc(O)cc(C)c1C[C@H](N)C(=O)N1Cc2ccccc2C[C@H]1C(=O)N[C@@H](C(=O)N[C@@H](Cc1ccccc1)C(N)=O)[C@@H](C)C1CCCCC1	7	200				
Cc1cc(O)cc(C)c1C[C@H](N)C(=O)N1Cc2ccccc2C[C@H]1C(=O)N[C@@H](C(=O)N[C@@H](Cc1ccccc1)C(=O)O)[C@H](C)C1CCCCC1	2	580				
N[C@@H](Cc1ccc(O)cc1)C(=O)N1Cc2ccccc2C[C@H]1C(=O)N[C@@H](Cc1ccccc1)C(=O)N[C@@H](Cc1ccccc1)C(=O)O (H-Y[Tic]FF-OH)					4.8	Ke [5]: > 10000 nM
Cc1cc(O)cc(C)c1C[C@H](N)C(=O)N1Cc2ccccc2C[C@H]1C(=O)N[C@H](C(=O)N[C@@H](Cc1ccccc1)C(N)=O)[C@H](C)C1CCCCC1	4.1	170				
Cc1cc(O)cc(C)c1C[C@H](N)C(=O)N1Cc2ccccc2C[C@H]1C(=O)N[C@H](C(=O)N[C@@H](Cc1ccccc1)C(=O)O)[C@@H](C)C1CCCCC1	0.48	1400				
Cc1cc(O)cc(C)c1C[C@H](N)C(=O)N1Cc2ccccc2CC1C(=O)N[C@@H](C(=O)N[C@@H](Cc1ccccc1)C(=O)O)[C@@H](C)C1CCCCC1 (stereo partly drawn)			19	inactive	0.11	
N[C@@H](Cc1ccc(O)cc1)C(=O)N1Cc2ccccc2C[C@H]1C(=O)N[C@@H](CC1CCCCC1)C(=O)N[C@@H](Cc1ccccc1)C(=O)O (H-Y[Tic][Cha]F-OH)	0.61	3600			0.44	
NC(=O)[C@H](Cc1ccccc1)NC(=O)[C@H](Cc1ccccc1)NC(=O)[C@@H]1Cc2ccccc2CN1C(=O)[C@H](N)Cc1ccc(O)cc1					18	Ke [5]: 1700 nM
Cc1cc(O)cc(C)c1C[C@@H](N)C(=O)N1Cc2ccccc2C[C@H]1C(=O)N[C@@H](Cc1ccccc1)C(=O)N[C@@H](Cc1ccccc1)C(=O)O					0.2	
